According to ChEMBL document CHEMBL4325907, “Diaryl hydroxylamines as pan or dual inhibitors of indoleamine 2,3-dioxygenase-1, indoleamine 2,3-dioxygenase-2 and tryptophan dioxygenase” (Eur J Med Chem, 2019):

Tests used:
[1] = target: T1, Tryptophan 2,3-dioxygenase (Homo sapiens, UniProt P48775); test: Inhibition of TDO (unknown origin) using L-tryptophan as substrate by spectrophotometric method
Target sequence in this assay (P48775 whole entry): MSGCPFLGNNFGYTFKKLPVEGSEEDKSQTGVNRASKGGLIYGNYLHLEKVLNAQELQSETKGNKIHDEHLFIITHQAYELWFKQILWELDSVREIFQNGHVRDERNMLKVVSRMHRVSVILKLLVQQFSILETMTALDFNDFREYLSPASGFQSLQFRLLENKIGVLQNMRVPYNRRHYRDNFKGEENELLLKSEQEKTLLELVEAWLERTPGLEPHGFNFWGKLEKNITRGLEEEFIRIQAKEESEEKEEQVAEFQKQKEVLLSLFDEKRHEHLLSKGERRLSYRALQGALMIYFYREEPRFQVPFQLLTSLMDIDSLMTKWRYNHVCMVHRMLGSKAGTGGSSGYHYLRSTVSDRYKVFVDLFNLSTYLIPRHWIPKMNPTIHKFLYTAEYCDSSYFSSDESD

[2] = target: T2, Indoleamine 2,3-dioxygenase 2 (Homo sapiens) (UniProt Q6ZQW0); test: Inhibition of IDO2 (unknown origin) at 100 uM using L-tryptophan as substrate by spectrophotometric method relative to control
T2 sequence (whole entry): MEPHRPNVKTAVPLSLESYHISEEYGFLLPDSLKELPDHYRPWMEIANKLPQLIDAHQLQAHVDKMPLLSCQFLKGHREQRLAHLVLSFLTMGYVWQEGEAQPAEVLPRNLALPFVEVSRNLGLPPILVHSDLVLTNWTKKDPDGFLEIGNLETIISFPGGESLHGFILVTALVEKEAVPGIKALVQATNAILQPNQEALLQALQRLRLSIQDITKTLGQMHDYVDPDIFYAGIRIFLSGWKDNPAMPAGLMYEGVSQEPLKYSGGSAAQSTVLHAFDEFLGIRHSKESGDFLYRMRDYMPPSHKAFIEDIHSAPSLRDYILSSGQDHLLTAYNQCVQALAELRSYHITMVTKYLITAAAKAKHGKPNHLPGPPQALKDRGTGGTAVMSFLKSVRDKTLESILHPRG

[3] = target: T3, Indoleamine 2,3-dioxygenase 2 (Mus musculus, UniProt Q8R0V5); test: Inhibition of mouse IDO2 expressed in human T-REx cells using L-tryptophan as substrate after 20 hrs; assay type: cell-based
T3 sequence (Q8R0V5 whole entry): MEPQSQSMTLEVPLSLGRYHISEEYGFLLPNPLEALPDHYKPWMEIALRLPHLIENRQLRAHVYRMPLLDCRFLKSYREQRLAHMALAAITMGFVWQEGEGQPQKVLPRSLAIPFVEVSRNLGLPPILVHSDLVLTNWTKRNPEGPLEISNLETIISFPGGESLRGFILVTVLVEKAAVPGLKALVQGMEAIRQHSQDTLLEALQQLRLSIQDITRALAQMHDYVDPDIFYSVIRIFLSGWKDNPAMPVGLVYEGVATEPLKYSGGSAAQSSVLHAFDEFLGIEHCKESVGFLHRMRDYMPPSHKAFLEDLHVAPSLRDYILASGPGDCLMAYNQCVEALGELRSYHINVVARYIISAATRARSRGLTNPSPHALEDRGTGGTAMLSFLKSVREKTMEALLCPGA
How it was run: (§1)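 HeLa cells (endogenous human IDO1) were induced with 100 ng/mL IFNγ for 24 h at 100 μM Trp. T-REx cells carried tet-regulated human TDO (2 ng/mL doxycycline, 24 h, 100 μM Trp) or mouse IDO2 (doxycycline plus 8 mM 5-aminolevulinic acid, 20 μM hemin, 4 mM Trp, 48 h). After induction, compound serial dilutions were added in medium with final Trp 100 μM (IDO1/TDO) or 2 mM (IDO2) for 20 h at 37 °C. Read-out was TCA fixation, 65 °C hydrolysis, then p-dimethylaminobenzaldehyde colour.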

[4] = target: T1, Tryptophan 2,3-dioxygenase; test: Inhibition of TDO (unknown origin) at 100 uM using L-tryptophan as substrate by spectrophotometric method relative to control
Target sequence in this assay (P48775 whole entry, looked up): as the sequence (P48775 whole entry) above

[5] = target: T1, Tryptophan 2,3-dioxygenase; test: Inhibition of human TDO expressed in human T-REx cells using L-tryptophan as substrate after 20 hrs; assay type: cell-based; how it was run: as §1
Target sequence in this assay (P48775 whole entry): as the sequence (P48775 whole entry) above

[6] = target: T4, Indoleamine 2,3-dioxygenase 1 (Homo sapiens, UniProt P14902); test: Inhibition of IDO1 in human HeLa cells using L-tryptophan as substrate after 20 hrs; assay type: cell-based; how it was run: as §1
Target sequence in this assay (P14902 whole entry): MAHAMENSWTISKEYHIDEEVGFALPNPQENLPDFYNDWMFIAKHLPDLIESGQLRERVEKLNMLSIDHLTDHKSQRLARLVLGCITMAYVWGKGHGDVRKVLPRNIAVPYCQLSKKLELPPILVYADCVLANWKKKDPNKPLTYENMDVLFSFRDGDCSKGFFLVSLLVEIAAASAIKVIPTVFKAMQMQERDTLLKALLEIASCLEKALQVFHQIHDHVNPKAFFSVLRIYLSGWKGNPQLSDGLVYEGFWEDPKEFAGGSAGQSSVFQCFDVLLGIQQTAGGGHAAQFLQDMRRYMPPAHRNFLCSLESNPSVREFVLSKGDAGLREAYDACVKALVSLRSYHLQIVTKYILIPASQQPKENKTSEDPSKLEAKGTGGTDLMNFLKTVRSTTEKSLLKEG

[7] = target: T4, Indoleamine 2,3-dioxygenase 1; test: Inhibition of IDO1 (unknown origin) at 100 uM using L-tryptophan as substrate by spectrophotometric method relative to control
Target sequence in this assay (P14902 whole entry, looked up): as the sequence (P14902 whole entry) above

[8] = Cytotoxicity against human HeLa cells assessed as cell viability up to 100 uM relative to control; assay type: cell-based; settings: read-out: Activity
[9] = target: T4, Indoleamine 2,3-dioxygenase 1; test: Inhibition of IDO1 (unknown origin) using L-tryptophan as substrate by spectrophotometric method
Target sequence in this assay (P14902 whole entry): as above

Homo sapiens [10] = species on record: Homo sapiens; test: Selectivity ratio of IC50 for inhibition of mouse IDO2 expressed in human T-REx cells to IC50 for inhibition of human TDO expressed in human T-REx cells; assay type: cell-based; how it was run: as §1
[11] = Selectivity ratio of IC50 for inhibition of mouse IDO2 expressed in human T-REx cells to IC50 for inhibition of IDO1 in human HeLa cells; assay type: cell-based; how it was run: as §1
[12] = target: T1, Tryptophan 2,3-dioxygenase; test: Inhibition of TDO (unknown origin) at 200 uM using L-tryptophan as substrate by spectrophotometric method relative to control
Target sequence in this assay (P48775 whole entry, looked up): as the sequence (P48775 whole entry) above

[13] = target: T4, Indoleamine 2,3-dioxygenase 1; test: Inhibition of IDO1 (unknown origin) at 200 uM using L-tryptophan as substrate by spectrophotometric method relative to control
Target sequence in this assay (P14902 whole entry, looked up): as the sequence (P14902 whole entry) above

[14] = target: T2, Indoleamine 2,3-dioxygenase 2 (Homo sapiens); test: Inhibition of IDO2 (unknown origin) at 200 uM using L-tryptophan as substrate by spectrophotometric method relative to control
[15] = target: T5, Indoleamine 2,3-dioxygenase 2 (Homo sapiens, UniProt Q6ZQW0); test: Inhibition of IDO2 (unknown origin) using L-tryptophan as substrate by spectrophotometric method
T5 sequence (Q6ZQW0 whole entry): T2 sequence (whole entry)

Homo sapiens [16] = species on record: Homo sapiens; test: Selectivity ratio of IC50 for inhibition of human TDO expressed in human T-REx cells to IC50 for inhibition of IDO1 in human HeLa cells; assay type: cell-based; how it was run: as §1

| IC50 ([6]; hela) [µM] | Compound | IC50 [1] [µM] | inhibition [2] [%] | IC50 [3] [µM] | inhibition [4] [%] | IC50 [5] [µM] | IC50 [6] [µM] | inhibition [7] [%] | viability [8] [%] | IC50 [9] [µM] | Ratio IC50 (Homo sapiens [10]) | Ratio IC50 [11] | inhibition [12] [%] | inhibition [13] [%] | inhibition [14] [%] | IC50 [15] [µM] | Ratio IC50 (Homo sapiens [16]) |
| --- | --- | --- | --- | --- | --- | --- | --- | --- | --- | --- | --- | --- | --- | --- | --- | --- | --- |
|  | NOC(c1ccc(F)cc1)c1ccc(F)cc1 | 9 | 73.6 | 12.1 | > 95 | 5.15 | 1.68 | > 95 | ≥ 80 | 9 |  |  |  |  |  |  |  |
|  | NOC(c1ccccc1)c1ccccc1F (configuration not stated) |  | 77.8 | 30.5 | 87.2 | 3.92 | 1.26 | > 95 | ≥ 80 | 12 | 10 | 10 |  |  |  |  |  |
|  | NOC(c1ccccc1)c1cc(C(F)(F)F)cc(C(F)(F)F)c1 (configuration not stated) |  |  | 14.5 |  | 77.4 | 3.35 |  | 60 |  |  |  | 50.8 | 56 | 53.3 |  |  |
|  | NOC(c1ccccc1)c1cccc(Cl)c1Cl (configuration not stated) | 9 | 72.4 | 8.95 | > 95 | 4.54 | 1.87 | > 95 | ≥ 80 | 8 |  |  |  |  |  |  |  |
|  | NOC(c1ccccc1)c1cccc(C(F)(F)F)c1F (configuration not stated) |  | 81.1 | 16.8 | 93.2 | 5.62 | 0.933 | > 95 | ≥ 80 | 6 |  |  |  |  |  |  |  |
|  | O=C1CC(c2c[nH]c3ccc(F)cc23)C(=O)N1 (configuration not stated) [PF-06840003] |  |  | 327 |  | 378 |  |  | ≥ 80 |  |  |  |  |  |  |  |  |
| 1.11 | COc1ccccc1C(ON)c1ccccc1 (configuration not stated) |  | 80 | 16.5 |  | 48.8 |  | > 95 | ≥ 80 | 23 |  |  |  |  |  |  |  |
|  | NOC(c1ccccc1)c1ccc(O)cc1 (configuration not stated) |  |  | 12.6 |  | 29.8 | 2.89 |  | ≥ 80 |  |  |  | 48.7 | 18.3 | 72.3 |  |  |
|  | NOC(c1ccc(Cl)cc1)c1ccc(Cl)cc1 | 2 | 69.3 | 12.5 | > 95 | 4.53 | 1.09 | > 95 | ≥ 80 | 3 |  |  |  |  |  |  |  |
|  | NOC(c1ccccc1)c1ccc(Cl)c(Cl)c1 (configuration not stated) | 4 | > 95 | 19.5 | > 95 | 8.11 | 1.91 | > 95 | ≥ 80 | 2 |  |  |  |  |  | 32 |  |
|  | NOC(c1ccccc1)c1ccccc1Br (configuration not stated) |  | 81 | 12.3 | 90.4 | 22.5 | 1.46 | > 95 | ≥ 80 | 17 |  | 5 to 10 |  |  |  |  | 5 to 10 |
|  | NOC(c1ccccc1)c1cccc(F)c1 (configuration not stated) | 6 | 82 | 9.99 | > 95 | 6.21 | 0.939 | > 95 | ≥ 80 | 5 |  |  |  |  |  |  |  |
|  | NOC(c1ccccc1)c1ccsc1 (configuration not stated) |  | 76.5 | 49.9 | 93.3 | 4.41 | 3.36 | 83 | ≥ 80 |  | 10 | 10 |  |  |  |  |  |
